The structures appear in SMILES notation.

The target in experiment [1] is T1, Retinoic acid receptor RXR-gamma (Homo sapiens, UniProt P48443).
T1 sequence (P48443 whole entry): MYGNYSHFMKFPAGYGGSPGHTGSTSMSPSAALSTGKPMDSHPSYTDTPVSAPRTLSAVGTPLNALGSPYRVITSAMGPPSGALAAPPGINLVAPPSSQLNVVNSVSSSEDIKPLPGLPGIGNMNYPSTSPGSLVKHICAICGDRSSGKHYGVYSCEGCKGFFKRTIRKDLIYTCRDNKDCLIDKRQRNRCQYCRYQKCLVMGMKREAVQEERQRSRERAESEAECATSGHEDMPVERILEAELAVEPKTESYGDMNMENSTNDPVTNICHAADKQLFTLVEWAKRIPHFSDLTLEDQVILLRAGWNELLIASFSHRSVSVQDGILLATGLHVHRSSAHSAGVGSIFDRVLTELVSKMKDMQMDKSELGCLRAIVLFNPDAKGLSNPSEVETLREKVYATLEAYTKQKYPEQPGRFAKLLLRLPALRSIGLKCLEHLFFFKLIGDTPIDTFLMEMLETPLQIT
Nature of the experiment: Transcriptional activation of Retinoid X receptor RXR gamma. Details: species or system Cercopithecidae. Put shortly:
(§1)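 CV-1 cells transiently cotransfected with the receptor construct and a reporter gene, with induced transcription measured. Activity is normalized to all-trans RA.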

Experiment [2] has as its target T2, Retinoic acid receptor RXR-beta (Mus musculus, UniProt P28704).
T2 sequence (P28704 whole entry): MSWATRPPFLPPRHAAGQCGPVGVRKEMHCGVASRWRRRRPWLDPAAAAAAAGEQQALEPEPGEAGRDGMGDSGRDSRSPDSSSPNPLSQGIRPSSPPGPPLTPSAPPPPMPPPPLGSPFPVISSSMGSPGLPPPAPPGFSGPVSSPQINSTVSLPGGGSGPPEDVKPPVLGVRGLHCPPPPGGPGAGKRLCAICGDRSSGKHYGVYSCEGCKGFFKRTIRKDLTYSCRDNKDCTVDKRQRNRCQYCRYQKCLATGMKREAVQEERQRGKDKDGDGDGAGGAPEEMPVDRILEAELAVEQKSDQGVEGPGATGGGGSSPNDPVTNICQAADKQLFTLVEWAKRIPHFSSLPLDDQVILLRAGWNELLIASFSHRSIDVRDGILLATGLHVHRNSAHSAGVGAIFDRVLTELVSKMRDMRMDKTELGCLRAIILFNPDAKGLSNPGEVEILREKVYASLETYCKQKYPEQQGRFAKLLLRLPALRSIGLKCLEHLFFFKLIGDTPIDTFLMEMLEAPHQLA
Nature of the experiment: Dissociation constant for binding to Retinoid X receptor beta. Put shortly: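 Competitive binding assay measuring displacement at the RXRβ receptor subtype.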

For experiment [3], the target named is T3, Retinoic acid receptor beta (Mus musculus, UniProt P22605).
T3 sequence (P22605 whole entry): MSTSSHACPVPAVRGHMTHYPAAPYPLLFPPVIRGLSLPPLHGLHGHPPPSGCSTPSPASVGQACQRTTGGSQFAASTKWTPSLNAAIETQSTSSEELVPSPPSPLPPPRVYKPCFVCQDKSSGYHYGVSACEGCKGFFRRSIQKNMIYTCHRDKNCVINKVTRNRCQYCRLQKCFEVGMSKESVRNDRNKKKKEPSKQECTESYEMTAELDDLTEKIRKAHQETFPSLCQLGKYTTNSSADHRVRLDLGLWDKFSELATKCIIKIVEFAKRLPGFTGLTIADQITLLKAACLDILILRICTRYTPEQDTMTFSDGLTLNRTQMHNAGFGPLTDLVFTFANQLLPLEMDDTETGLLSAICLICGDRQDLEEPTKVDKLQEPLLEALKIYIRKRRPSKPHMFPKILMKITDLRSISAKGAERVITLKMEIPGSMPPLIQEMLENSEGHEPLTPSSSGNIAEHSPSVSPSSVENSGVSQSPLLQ
Nature of the experiment: Dissociation constant for binding to Retinoic acid receptor beta. Put shortly:
(§2)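 Competitive binding assays against each receptor subtype, with Kd values taken from competition.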

The target of experiment [4] is T4, Retinoic acid receptor gamma (Mus musculus, UniProt P18911).
T4 sequence (P18911 whole entry): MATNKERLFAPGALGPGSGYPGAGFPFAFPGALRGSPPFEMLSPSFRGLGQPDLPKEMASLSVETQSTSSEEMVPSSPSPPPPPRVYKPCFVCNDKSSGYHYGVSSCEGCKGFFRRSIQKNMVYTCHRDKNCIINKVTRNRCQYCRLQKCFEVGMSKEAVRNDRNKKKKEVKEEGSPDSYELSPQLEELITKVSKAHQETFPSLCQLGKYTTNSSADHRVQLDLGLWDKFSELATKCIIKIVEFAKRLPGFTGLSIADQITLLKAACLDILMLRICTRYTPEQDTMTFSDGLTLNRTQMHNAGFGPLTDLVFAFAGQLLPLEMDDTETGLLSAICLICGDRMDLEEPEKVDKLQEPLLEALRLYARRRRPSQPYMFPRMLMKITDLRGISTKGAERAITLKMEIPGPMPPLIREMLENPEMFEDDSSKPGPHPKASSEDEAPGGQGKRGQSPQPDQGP
Nature of the experiment: Dissociation constant for binding to Retinoic acid receptor gamma. Put shortly: as §2

The target of experiment [5] is T5, Retinoic acid receptor RXR-beta (Homo sapiens, UniProt P28702).
T5 sequence (P28702 whole entry): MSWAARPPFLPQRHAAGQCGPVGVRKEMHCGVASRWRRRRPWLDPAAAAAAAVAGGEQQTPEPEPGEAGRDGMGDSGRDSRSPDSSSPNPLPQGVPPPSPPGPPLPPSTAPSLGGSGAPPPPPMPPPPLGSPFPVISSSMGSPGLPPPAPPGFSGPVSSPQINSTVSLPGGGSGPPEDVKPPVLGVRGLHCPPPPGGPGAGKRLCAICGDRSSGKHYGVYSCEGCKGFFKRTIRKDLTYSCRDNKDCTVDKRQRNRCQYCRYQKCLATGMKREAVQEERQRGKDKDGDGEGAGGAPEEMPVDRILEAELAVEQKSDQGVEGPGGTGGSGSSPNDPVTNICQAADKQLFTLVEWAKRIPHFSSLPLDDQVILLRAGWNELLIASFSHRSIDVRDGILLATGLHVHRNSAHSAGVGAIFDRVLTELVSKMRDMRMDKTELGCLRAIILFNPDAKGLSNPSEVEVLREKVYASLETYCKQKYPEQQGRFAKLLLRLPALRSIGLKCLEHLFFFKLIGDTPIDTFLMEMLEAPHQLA
Nature of the experiment: Transcriptional activation of Retinoid X receptor RXR beta. Further details: species or system Cercopithecidae. Put shortly:
as §1

One may read the EC50 as the concentration giving half of the maximal effect. Low readings indicate higher potency in that assay, high ones lower potency in that assay. In general, Kd refers to the equilibrium constant for the complex coming apart. A high value points to a looser complex. Take `Cc1cc2c(cc1Sc1ccc(C(=O)O)cn1)C(C)(C)CCC2(C)C`: in experiment [1], the EC50 was 42 nM. In addition, in experiment [2], binding was put at a Kd of 87 nM.

With `Cc1cc2c(cc1S(=O)(=O)c1ccc(C(=O)O)cc1)C(C)(C)CCC2(C)C`, the Kd was over 10000 nM in experiment [3] and 10000 nM in experiment [4].

Turning to `CC1(C)CCC(C)(C)c2cc(Sc3ccc(C(=O)O)cc3)ccc21`, the results for the dissociation constant Kd in experiment [3], in experiment [4] and in experiment [2] were 4240 nM, over 10000 nM and 3090 nM, respectively.

On to `Cc1cc2c(cc1Sc1ccc(C(=O)O)cc1)C(C)(C)CCC2(C)C`, for which the EC50 in experiment [5] came to 300 nM; in experiment [1], 280 nM. The Kd in experiment [3] is over 10000 nM; in experiment [4], 10000 nM.

As to `Cc1cc2c(cc1Sc1ncc(C(=O)O)s1)C(C)(C)CCC2(C)C`, the results for the EC50 in experiment [5] and in experiment [1] were 1300 nM and 1900 nM, respectively. In addition, the dissociation constant Kd in experiment [3], in experiment [4] and in experiment [2] was 1000 nM in each case.

In the case of `Cc1cc2c(cc1[S+]([O-])c1ccc(C(=O)O)cc1)C(C)(C)CCC2(C)C` (stereo unspecified), the EC50 in experiment [5] is 3000 nM; in experiment [1] it was 1600 nM. Also, the dissociation constant Kd is over 10000 nM in experiment [3], 10000 nM in experiment [4] and over 10000 nM in experiment [2].
